Experimental data reported in ChEMBL document CHEMBL3627694, “Estrogenic activity of bis(4-hydroxyphenyl)methanes with cyclic hydrophobic structure” (Bioorg Med Chem, 2015).

Experiments:
[1] = test system: MCF7; experiment: Estrogenic activity in human MCF7 cells assessed as increase in cell proliferation incubated for 4 days by WST-8 assay; type: functional, cell-based; details: MCF7, 96 h
Outline: (§1)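 MCF-7 cells kept in D-MEM with 10% FBS at 37 °C, 5% CO2. Before assay, switched to phenol red-free low-glucose D-MEM with 5% sFBS and seeded at 2000 cells/well. Serial dilutions, 1×10^-13 to 1×10^-6 M, given alone, DMSO as control. 4 days in triplicate, medium replaced after 2 days. WST-8 added, absorbance at 450 nm after 2–4 h. EC50 from sigmoidal curves; Emax relative to E2 as 100.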

[2] = target: Estrogen receptor beta (Homo sapiens) (UniProt Q92731); experiment: Displacement of [6,7-3H]17 beta-estradiol from human recombinant ER beta assessed as relative binding affinity incubated for 18 hrs at 4 degC by radiometric binding assay relative to estradiol
Outline: (§2)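 Human recombinant ERα or ERβ, 0.5 µg/tube, in buffer of 20 mM Tris–HCl pH 8.0, 0.3 M NaCl, 1 mM EDTA, 10 mM 2-mercaptoethanol, 0.2 mM PMSF. Incubated with 4 nM [6,7-³H]17β-estradiol ± unlabeled competitor, 4 °C, 18 h, in duplicate. Collected on nitrocellulose filter, washed, read by liquid scintillation. RBA taken with estradiol as 100; […] is the ERβ/ERα RBA ratio.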

[3] = species: Homo sapiens; experiment: Ratio of RBA for human recombinant ER beta to RBA for human recombinant ER alpha; outline: as §2
[4] = test system: MCF7; experiment: Estrogenic activity in human MCF7 cells assessed as increase in cell proliferation incubated for 4 days by WST-8 assay relative to estradiol; type: functional; details: MCF7, 96 h; outline: as §1
[5] = target: T1, Estrogen receptor (Homo sapiens) (UniProt P03372); experiment: Displacement of [6,7-3H]17 beta-estradiol from human recombinant ER alpha assessed as relative binding affinity incubated for 18 hrs at 4 degC by radiometric binding assay relative to estradiol; outline: as §2
T1 sequence (whole entry): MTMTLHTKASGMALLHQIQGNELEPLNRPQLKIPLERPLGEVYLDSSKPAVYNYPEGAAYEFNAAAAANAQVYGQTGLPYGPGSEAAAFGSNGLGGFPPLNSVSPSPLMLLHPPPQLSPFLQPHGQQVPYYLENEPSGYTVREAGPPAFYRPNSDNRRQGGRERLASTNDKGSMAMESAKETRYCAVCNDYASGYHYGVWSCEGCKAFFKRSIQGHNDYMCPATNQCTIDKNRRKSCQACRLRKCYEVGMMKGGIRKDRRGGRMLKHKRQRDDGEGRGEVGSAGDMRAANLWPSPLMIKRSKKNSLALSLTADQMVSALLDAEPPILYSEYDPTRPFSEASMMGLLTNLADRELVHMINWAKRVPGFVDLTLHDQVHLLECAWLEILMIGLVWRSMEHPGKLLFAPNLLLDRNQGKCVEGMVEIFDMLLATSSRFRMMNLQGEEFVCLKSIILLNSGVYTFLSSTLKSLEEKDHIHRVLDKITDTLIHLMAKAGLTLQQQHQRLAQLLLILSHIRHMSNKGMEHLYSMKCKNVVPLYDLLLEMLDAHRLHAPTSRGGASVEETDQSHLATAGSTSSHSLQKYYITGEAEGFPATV

[6] = test system: MCF7; experiment: Anti-estrogenic activity in human MCF7 cells assessed as reduction in estradiol-induced increase in cell proliferation incubated for 4 days by WST-8 assay; type: functional, cell-based; details: MCF7, 96 h
Outline: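 MCF-7 cells in phenol red-free low-glucose D-MEM with 5% sFBS, 2000 cells/well. Serial dilutions, 1×10^-13 to 1×10^-6 M, given with 0.1 nM estradiol, DMSO as control. 4 days in triplicate, medium with compound and estradiol renewed at day 2. Growth read by WST-8, absorbance at 450 nm after 2–4 h. IC50 from sigmoidal dose–response curves.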

Sequence of Estrogen receptor beta (Homo sapiens) (Q92731 whole entry): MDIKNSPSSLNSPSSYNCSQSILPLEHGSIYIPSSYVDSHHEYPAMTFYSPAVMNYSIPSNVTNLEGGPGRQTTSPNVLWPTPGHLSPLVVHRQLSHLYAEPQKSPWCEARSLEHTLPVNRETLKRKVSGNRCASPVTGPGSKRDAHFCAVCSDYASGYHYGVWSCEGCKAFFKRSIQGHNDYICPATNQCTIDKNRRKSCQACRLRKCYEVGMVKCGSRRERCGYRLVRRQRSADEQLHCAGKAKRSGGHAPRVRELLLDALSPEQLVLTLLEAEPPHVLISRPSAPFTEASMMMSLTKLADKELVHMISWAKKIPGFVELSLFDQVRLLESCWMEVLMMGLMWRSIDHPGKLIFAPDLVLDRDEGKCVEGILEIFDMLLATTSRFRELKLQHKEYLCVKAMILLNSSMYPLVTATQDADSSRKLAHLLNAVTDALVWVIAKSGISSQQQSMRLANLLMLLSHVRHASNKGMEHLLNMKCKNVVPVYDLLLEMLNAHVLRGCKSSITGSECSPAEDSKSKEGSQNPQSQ

SMILES | EC50 [1] | RBA [2] | Ratio [3] | RBA [5] | IC50 [6] | Emax [4]
Oc1ccc(C(c2ccc(O)cc2)C2CCCCC2)cc1 | 54.1 nM | 15.5% | 2.3 | 6.71% | > 1000 nM | 79%
Oc1ccc(C(c2ccc(O)cc2)C2CCCC(Cl)(Cl)C2)cc1 (stereo unspecified) | 4.6 nM | 15.7% | 1 | 15.3% | > 1000 nM | 70%
Oc1ccc(C(c2ccc(O)cc2)C2CCCC3(CCCCC3)C2)cc1 (stereo unspecified) | 0.8 nM | 29.3% | 1.3 | 21.9% | > 1000 nM | 74%
Oc1ccc(C(c2ccc(O)cc2)C2CCC(F)(F)CC2)cc1 | 22.5 nM | 3.93% | 1.3 | 2.71% | > 1000 nM | 80%
CC1(C)CCC(C(c2ccc(O)cc2)c2ccc(O)cc2)CC1 | 68.4 nM | 3.02% | 1.2 | 3.64% | > 1000 nM | 72%
Oc1ccc(C(c2ccc(O)cc2)C2CCCC2)cc1 | 48.8 nM | 13.7% | 3 | 4.61% | > 1000 nM | 69%
Oc1ccc(C(c2ccc(O)cc2)C2CCC(Br)(Br)CC2)cc1 | 211 nM | 0.18% | 0.2 | 0.957% | > 1000 nM | 64%

More lines, main results first:

EC50 [1] | RBA [2] | Ratio [3] | RBA [5] | IC50 [6] | SMILES | Emax [4]
0.39 nM | 8.43% | 0.2 | 50.6% | > 1000 nM | Oc1ccc(C(c2ccc(O)cc2)C2CCCC3(C2)SCCCS3)cc1 (stereo unspecified) | 80%
304 nM | 0.158% | 0.2 | 0.662% | > 1000 nM | Oc1ccc(C(c2ccc(O)cc2)C2CCC(Cl)(Cl)CC2)cc1 | 78%
16.6 nM | 4.29% | 0.7 | 5.78% | 19.6 nM | Oc1ccc(C(c2ccc(O)cc2)C2CCCC(F)(F)C2)cc1 (stereo unspecified) | 58%
 | 0.219% | 0.5 | 0.465% | > 1000 nM | Oc1ccc(C(c2ccc(O)cc2)C2CCC3(CC2)OCCO3)cc1 | 22%
2.4 nM | 30.7% | 0.3 | 98.8% | 64.9 nM | CC1(C)CCCC(C(c2ccc(O)cc2)c2ccc(O)cc2)C1 (stereo unspecified) | 74%
 | 35.2% | 1.2 | 28.4% | 63.1 nM | CC1(C)CC(C(c2ccc(O)cc2)c2ccc(O)cc2)CC(C)(C)C1 | 32%
